Experimental data from ChEMBL document CHEMBL1132971, “New azolidinediones as inhibitors of protein tyrosine phosphatase 1B with antihyperglycemic properties” (J Med Chem, 2000).
Each block holds one compound with its values, some of them ahead of it. Active and inactive are the calls of the source. The calls are words filed in the database; no cut-off is given here.

Key:
[1] = molecular target: T1, Tyrosine-protein phosphatase non-receptor type 1 (Mus musculus) (UniProt P35821); assay: In vivo ability to decrease plasma glucose levels in diabetic C57BL/KsJ ob/ob mouse at a dose 100 mg/kg/day; format: functional, organism-based
T1 sequence (whole entry): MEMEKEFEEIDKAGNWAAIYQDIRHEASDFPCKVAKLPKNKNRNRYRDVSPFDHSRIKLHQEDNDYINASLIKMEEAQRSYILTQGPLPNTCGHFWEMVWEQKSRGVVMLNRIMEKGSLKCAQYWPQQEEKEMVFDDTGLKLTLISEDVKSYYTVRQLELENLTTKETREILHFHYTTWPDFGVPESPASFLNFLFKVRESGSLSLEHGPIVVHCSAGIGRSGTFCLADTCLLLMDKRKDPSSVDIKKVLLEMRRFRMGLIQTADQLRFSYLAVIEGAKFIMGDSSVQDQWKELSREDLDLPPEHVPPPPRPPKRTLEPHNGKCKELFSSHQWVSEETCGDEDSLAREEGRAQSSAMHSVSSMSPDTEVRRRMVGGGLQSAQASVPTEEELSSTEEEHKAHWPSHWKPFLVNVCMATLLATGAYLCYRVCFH
Method in brief: (§1)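 Diabetic db/db or ob/ob mice dosed orally once daily for 4 days. Plasma glucose and insulin reported as percent change from a vehicle-treated group. 4-6 mice per group. Significance set at p < 0.05 or p < 0.01 versus vehicle; NS means generally less than -15% change.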

[2] = molecular target: T2, Tyrosine-protein phosphatase non-receptor type 1 (Rattus norvegicus, UniProt P20417); assay: Inhibition of PTPase activity in rat hepatic membrane at a concentration of 50 uM using pNPP as the substrate; format: cell membranes, Liver
T2 sequence (P20417 whole entry): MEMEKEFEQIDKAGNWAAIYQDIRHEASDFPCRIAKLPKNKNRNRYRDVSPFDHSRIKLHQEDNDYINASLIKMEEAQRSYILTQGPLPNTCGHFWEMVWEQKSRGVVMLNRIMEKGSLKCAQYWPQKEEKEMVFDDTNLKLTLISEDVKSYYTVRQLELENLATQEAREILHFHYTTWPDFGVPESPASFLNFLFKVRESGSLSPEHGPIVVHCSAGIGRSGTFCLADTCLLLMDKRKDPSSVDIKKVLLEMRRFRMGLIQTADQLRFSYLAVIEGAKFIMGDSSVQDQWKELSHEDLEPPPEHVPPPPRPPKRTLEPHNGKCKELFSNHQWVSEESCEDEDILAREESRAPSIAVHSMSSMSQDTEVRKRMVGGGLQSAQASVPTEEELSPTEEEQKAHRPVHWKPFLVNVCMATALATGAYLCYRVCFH
Method in brief: (§2)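 Liver membranes from male Sprague-Dawley rats (100-150 g), about 30 µg protein per well. Preincubated 10 min at 37 °C with compound in 1.25% DMSO in 50 mM HEPES pH 7.4. Then 6.33 mM pNPP for 30 min at 37 °C, stopped with NaOH. p-Nitrophenol read at 410 nm. Run in triplicate. Reported as percent of untreated control.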

[3] = molecular target: T3, Tyrosine-protein phosphatase non-receptor type 1 (Rattus norvegicus) (UniProt P20417); assay: Inhibition of PTPase activity using recombinant r-PTP1B as the enzyme and IR-triphosphopeptide as substrate at 50 uM
T3 sequence (whole entry): T2 sequence (P20417 whole entry)
Method in brief: (§3)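 Rat recombinant PTP1B in 33 mM TRIS-HCl, 2 mM EDTA, 50 mM β-mercaptoethanol, pH 7.4 (about 1000-2000 nmol/min/mg). Preincubated 10 min at 37 °C with or without compound in HEPES buffer pH 7.4. Released phosphate read by malachite green-ammonium molybdate at 650 nm against a phosphate standard. Quadruplicates. IC50 by four-parameter logistic fit.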

[4] = molecular target: T1, Tyrosine-protein phosphatase non-receptor type 1 (Mus musculus); assay: Ability to decrease plasma insulin levels in mouse at a dose 100 mg/kg/day; format: functional, organism-based; method in brief: as §1
Mus musculus [5] = assay: Evaluated for their ability to decrease plasma insulin levels in mouse at a dose 100 mg/kg/day. **p indicates <0.01; format: functional
Method in brief: (§4)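 Mice dosed orally once daily for 4 days; plasma glucose and insulin measured and expressed as percent change versus a vehicle-treated group (mean ± SE, 4-6 mice/group). NS is generally less than -15% change. Significance is versus vehicle-treated mice.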

Mus musculus [6] = assay: Evaluated in vivo for their ability to decrease plasma glucose levels in diabetic C57BL/KsJ ob/ob mouse at a dose 100 mg/kg/day.; format: functional; method in brief: as §4
[7] = molecular target: T2, Tyrosine-protein phosphatase non-receptor type 1; assay: Inhibition of PTPase activity using recombinant r-PTP1B as the enzyme and IR-triphosphopeptide as substrate; method in brief: as §3
[8] = molecular target: T3, Tyrosine-protein phosphatase non-receptor type 1 (Rattus norvegicus); assay: Inhibition of PTPase (PTP1B) activity in rat hepatic membrane at 50 uM concentration, using pNPP as the substrate; format: cell membranes; conditions: Liver; method in brief: as §2
Mus musculus [9] = assay: Evaluated for their ability to decrease plasma insulin levels in mouse at a dose 100 mg/kg/day.([…]); format: functional; method in brief: as §1
Mus musculus [10] = assay: Evaluated in vivo for their ability to decrease plasma glucose levels in diabetic C57BL/KsJ db/db mouse at a dose 100 mg/kg/day.([…]); format: functional; method in brief: as §1
[11] = molecular target: T3, Tyrosine-protein phosphatase non-receptor type 1 (Rattus norvegicus); assay: IC50 for PTPase activity, recombinant r-PTP1B as the enzyme .
Mus musculus [12] = assay: Evaluated in vivo for their ability to decrease plasma glucose levels in diabetic C57BL/KsJ db/db mouse at a dose 100 mg/kg/day.,*p indicates <0.05; format: functional; method in brief: as §4
[13] = molecular target: T2, Tyrosine-protein phosphatase non-receptor type 1; assay: Inhibition of PTPase activity using recombinant r-PTP1B and IR-triphosphopeptide as substrate; ND is no data.; method in brief: as §3
Mus musculus [14] = assay: Evaluated in vivo for their ability to decrease plasma glucose levels in diabetic C57BL/KsJ db/db mouse at a dose 100 mg/kg/day, *p indicates <0.05; format: functional; method in brief: as §4
[15] = molecular target: T3, Tyrosine-protein phosphatase non-receptor type 1 (Rattus norvegicus); assay: Inhibition of PTPase activity using recombinant Protein-tyrosine phosphatase 1B as the enzyme and IR-triphosphopeptide as substrate at 50 uM
Method in brief: (§5)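 Recombinant rat PTP1B (human 321-aa form assayed the same way), activity about 1000-2000 nmol/min/mg, preincubated with compound for 10 min at 37 °C in HEPES pH 7.4. The reaction is started with 50 µM triphosphorylated insulin receptor 1142-1153 dodecapeptide and run 30 min at 37 °C. Released phosphate read by malachite green-molybdate at 650 nm, in quadruplicate. Result is percent inhibition versus control.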

[16] = molecular target: T3, Tyrosine-protein phosphatase non-receptor type 1 (Rattus norvegicus); assay: Inhibition of Protein-tyrosine phosphatase 1B activity in rat hepatic membrane at a concentration of 50 uM using pNPP as the substrate; format: cell membranes; conditions: Liver; method in brief: as §2
Mus musculus [17] = assay: Evaluated in vivo for their ability to decrease plasma glucose levels in diabetic C57BL/KsJ db/db mouse at a dose 100 mg/kg/day; NS=not significant; format: functional, organism-based; method in brief: as §1
Mus musculus [18] = assay: Evaluated in vivo for their ability to decrease plasma glucose levels in diabetic C57BL/KsJ db/db mouse at a dose 100 mg/kg/day. *p indicates <0.05; format: functional; method in brief: as §4
[19] = molecular target: T3, Tyrosine-protein phosphatase non-receptor type 1 (Rattus norvegicus); assay: Inhibition of PTPase activity using recombinant r-PTP1B as the enzyme and IR-triphosphopeptide as substrate at 10 uM; method in brief: as §5
Mus musculus [20] = assay: Evaluated for their ability to decrease plasma insulin levels in mouse at a dose 100 mg/kg/day; NS=not significant; format: functional, organism-based; method in brief: as §1
Mus musculus [21] = assay: Evaluated in vivo for their ability to decrease plasma glucose levels in diabetic C57BL/KsJ db/db mouse at a dose 100 mg/kg/day; NS is non significant; format: functional, organism-based; method in brief: as §1
[22] = molecular target: T2, Tyrosine-protein phosphatase non-receptor type 1; assay: Inhibition of PTPase activity using recombinant Protein-tyrosine phosphatase 1B and IR-triphosphopeptide as substrate; ND is no data.

Decrease [1]: Not significant
Inhibition % [2]: 27%
inhibition [3]: 1.4%
Decrease [4]: Not significant
Compound: Cc1oc(-c2ccc(C(F)(F)F)cc2)nc1COc1cccc(/C(=C/Cn2oc(=O)[nH]c2=O)c2ccc(Cl)cc2)c1

Compound: Cc1oc(-c2ccc(C(F)(F)F)cc2)nc1COc1cccc(/C(=C/Cn2oc(=O)[nH]c2=O)Cc2ccccc2)c1
Decrease (Mus musculus [5]): 46%
Decrease (Mus musculus [6]): 23%
inhibition [3]: 0.8%

Inhibition % [2]: 23%
IC50 [7]: 1600 nM
Compound: CCCC/C(=C\Cn1oc(=O)[nH]c1=O)c1cccc(Oc2cc(Cl)cc(Cl)c2)c1

inhibition [8]: 51%
IC50 [11]: 1800 nM
Compound: Cc1oc(-c2ccc(C(F)(F)F)cc2)nc1COc1cccc(/C(I)=C/Cn2oc(=O)[nH]c2=O)c1
Decrease (Mus musculus [9]): 64%
Decrease (Mus musculus [10]): 38%

Compound: CCC/C(=C/Cn1oc(=O)[nH]c1=O)c1cccc(OCc2nc(-c3ccc(C(F)(F)F)cc3)oc2C)c1
Decrease (Mus musculus [12]): 55%
Decrease [1]: Not significant
inhibition [8]: 58%
IC50 [13]: Not significant
Decrease [4]: Not significant

Compound: CC/C(=C/Cn1oc(=O)[nH]c1=O)c1cccc(OCc2nc(-c3ccc(C(F)(F)F)cc3)oc2C)c1
Decrease (Mus musculus [14]): 65%
Decrease [1]: Not significant
inhibition [15]: 80%
inhibition [16]: 56%
Decrease [4]: Not significant

inhibition [8]: 5%
Compound: C/C(=C\CC1SC(=O)NC1=O)c1cccc(OCc2nc(-c3ccccc3)oc2C)c1 (stereo not drawn)
Decrease (Mus musculus [17]): inactive

Compound: Cc1oc(-c2ccc(C(F)(F)F)cc2)nc1COc1cccc(C2CC2Cn2oc(=O)[nH]c2=O)c1 (stereo not drawn)
Decrease (Mus musculus [18]): 36%
Decrease [1]: Not significant
inhibition [8]: 51%
inhibition [19]: 28%
Decrease [4]: Not significant

IC50 [11]: 400 nM
Compound: CCCCCCCC/C(=C\Cn1oc(=O)[nH]c1=O)c1cccc(OCc2nc(-c3ccc(C(F)(F)F)cc3)oc2C)c1
Decrease (Mus musculus [20]): inactive
Decrease (Mus musculus [10]): 43%

Decrease [1]: Not significant
IC50 [22]: Not significant
inhibition [16]: 54%
Decrease [4]: Not significant
Compound: C/C(Cn1oc(=O)[nH]c1=O)=C(\C)c1cccc(OCc2nc(-c3ccc(C(F)(F)F)cc3)oc2C)c1
Decrease (Mus musculus [21]): inactive
